# Results from publication PMC7891373 (Clinical Pharmacology in Drug Development, 2020).
# Where two headings read alike, the source gives them in different places. Marks after values point to notes of the source that are not given here.
# Key:
# [1] = cited from earlier work
# [2] = type: in vivo, human; conditions: single oral dose, fasted; for AUC / AUC(0-t) / half-life / Tmax: male, human, plasma, po; for AUC: AUC0‐∞; for AUC(0-t): AUClast, AUC24h; for Tmax: n=24, median (min-max)
# Procedure, shortened: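 Healthy Japanese men aged 20–45 y with BMI 18.5 to <30.0 kg/m2, in an open-label randomized 2-period crossover. The 25-mg cohort was split into tablet→capsule and capsule→tablet sequences of 12, each a single fasted oral dose, with a washout of at least 28 days. Venous blood was drawn predose and 0.25–24 h post-dose. Plasma test compound was measured by validated LC-MS/MS (LLOQ 10.0 ng/mL). Parameters came from individual concentration-time profiles (AUClast = AUC24h), giving tablet/capsule geometric mean ratios.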
# [3] = test system: CYP2C9; conditions: in vitro; cited from earlier work
# [4] = test system: CYP2C8; conditions: in vitro; cited from earlier work
# [5] = Safety and tolerability assessment in the phase 1 study; type: in vivo, human; conditions: single oral dose 25 or 50 mg, tablet and capsule
# Procedure, shortened: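 Healthy Japanese men received single fasted oral 25- or 50-mg tablet and capsule doses in a crossover design, confined at the site around each dose. The safety set was all subjects given at least 1 dose. Adverse events were assessed by clinical interview, physical examination, 12-lead ECG and routine laboratory tests from start of treatment to end of follow-up. Each was coded by MedDRA 17.0 (Japanese) and graded for severity, seriousness and causality.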
smiles,measurement,setting,value
Cc1nc(Cl)c(-c2noc(-c3cc(O)c(O)c([N+](=O)[O-])c3)n2)c(C)c1Cl [BIA 9–1079],half-life of metabolite,[1]; not assessed in this study,short
Cc1c(Cl)c(C)[n+]([O-])c(Cl)c1-c1noc(-c2cc(OS(=O)(=O)O)c(O)c([N+](=O)[O-])c2)n1 [BIA 9–1103],half-life of metabolite,[1]; especially following repeated dosing,relatively long
Cc1c(Cl)c(C)[n+]([O-])c(Cl)c1-c1noc(-c2cc(O)c(O)c([N+](=O)[O-])c2)n1 [Opicapone],AUC,"[2]; 25 mg, opicapone 25 mg tablet, n=23, mean ± SD",2530 ± 581 ng·h/mL
same,AUC(0-t),"[2]; 25 mg, opicapone 25 mg tablet, n=24, mean ± SD",2480 ± 586 ng·h/mL
same,half-life,"[2]; 25 mg, t1/2, opicapone 25 mg tablet, n=23, mean ± SD",0.729 ± 0.173 h
same,Tmax,"[2]; 25 mg, opicapone 25 mg tablet",2 h
same,AUC,"[2]; 50 mg, opicapone 50 mg capsule, n=23, mean ± SD",4210 ± 1620 ng·h/mL
same,AUC(0-t),"[2]; 50 mg, opicapone 50 mg capsule, n=24, mean ± SD",4080 ± 1650 ng·h/mL
same,half-life,"[2]; 50 mg, t1/2, opicapone 50 mg capsule, n=23, mean ± SD",1.18 ± 0.477 h
same,Tmax,"[2]; 50 mg, opicapone 50 mg capsule",2 h
same,CL/F,"[2]; opicapone 25 mg capsule, n=24, mean ± SD",12.9 ± 5.31 L/h
same,CL/F,"[2]; opicapone 25 mg tablet, n=23, mean ± SD",10.6 ± 3.50 ^b L/h
same,Geometric Mean Ratio (Tablets/Capsules) of AUC0‐∞,"[2]; opicapone 25 mg, n=24",1.19
same,Geometric Mean Ratio (Tablets/Capsules) of AUClast,"[2]; opicapone 25 mg, n=24",1.18
same,Geometric Mean Ratio (Tablets/Capsules) of Cmax,"[2]; opicapone 25 mg, n=24",1.24
same,CL/F,"[2]; opicapone 50 mg capsule, n=23, mean ± SD",13.6 ± 5.09 ^b L/h
same,CL/F,"[2]; opicapone 50 mg tablet, n=23, mean ± SD",10.4 ± 3.20 L/h
same,Geometric Mean Ratio (Tablets/Capsules) of AUC0‐∞,"[2]; opicapone 50 mg, n=23",1.27
same,Geometric Mean Ratio (Tablets/Capsules) of AUClast,"[2]; opicapone 50 mg, n=24",1.28
same,Geometric Mean Ratio (Tablets/Capsules) of Cmax,"[2]; opicapone 50 mg, n=24",1.42
same,CYP2C9 inhibition,[3],"weak, reversible inhibitor"
same,CYP2C8 inhibition,[4],"weak, reversible inhibitor"
same,Serious adverse events,"[5]; any group, study period",no serious adverse events
same,Tolerability,[5]; healthy Japanese subjects,well tolerated
